# Reference: ChEMBL document CHEMBL1123131, “Examination of a series of 8-[3-[bis(4-fluorophenyl)amino]propyl]-1-aryl-1,3,8- triazaspiro[4.5]decan-4-ones as potential antipsychotic agents” (J Med Chem, 1985)
# Assays:
# [1] = species on record: Rattus norvegicus; experiment: Activity against the suppression of high base line self stimulation with electrodes in the medial forebrain of the posterior hypothalamus of male hooded rats (Peroral admin.); format: functional; settings: po
# Summary of the method: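 Male hooded rats with electrodes in the medial forebrain bundle of the posterior hypothalamus; rapid high base-line self-stimulation rates served as base lines. Oral dosing, behaviour recorded continuously on cumulative recorders. Active if base-line rate was reduced by 50% for 1.5 h or more. Four rats per dose; ED50 by computer analysis (linear regression from doses bracketing the ED50).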
# [2] = tested on: Rattus norvegicus; experiment: The compound was tested (after peroral administration) for its ability to induce catalepsy in rats; format: functional; settings: po
# Summary of the method: (§1)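 Fasted male Long-Evans hooded rats, 180–220 g, used once; oral intubation, suspended in 0.2% methylcellulose if insoluble. At least three doses, eight rats per dose. Forepaws placed on a horizontal rod 11.5 cm high, read every 30 min for 1 h then hourly to 6 h, 24 h if needed. Partial scores summed; ED50 by nonlinear regression.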
# [3] = tested on: Mus musculus; experiment: Antipsychotic activity using locomotor activity (LMA)-inverted screen test in mice (i.p. admin.); format: functional; settings: ip, read-out: MED
# Summary of the method: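 Unfasted male Swiss-Webster mice, 20–30 g, nine per dose; ip 1 h before testing in 0.2% methocel, 10 mL/kg; 10, 30, 100 mg/kg, three replicates. Inverted-screen falloff over 60 s, then photocell locomotion for 60 min versus vehicle. MED = lowest dose giving >60% locomotor inhibition with <60% falloff.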
# [4] = The compound was tested (after peroral administration) for its ability to induced catalepsy in squirrel monkeys; format: functional; settings: po
# Summary of the method: (§2)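 Adult squirrel monkeys, 600–1000 g, fasted overnight, oral dosing with at least 1 week between dosings. Observed hourly for at least 6 h and at 24 h. Four animals per dose, at least three doses; ED50 by nonlinear regression for quantal data.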
# [5] = Minimal effective dose (after peroral administration) required for signs of EPS in cebus monkeys; format: functional; settings: po; read-out: MED
# [6] = tested on: Rattus norvegicus; experiment: The compound was tested (after peroral administration) for inhibition of sidman avoidance in rat; format: functional; settings: po
# Summary of the method: (§3)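 Mature male Long-Evans rats or squirrel monkeys trained on a modified Sidman avoidance lever schedule with 0.5-s shock; 6-h sessions, given orally. Response expressed as % inhibition of nondrug avoidance responding, each animal its own control. At least three doses, four animals each, sessions at least 1 week apart; ED50 by nonlinear regression.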
# [7] = molecular target: Muscarinic acetylcholine receptor; experiment: The compound was tested for inhibition of [3H]QNB binding to Muscarinic acetylcholine receptor; format: protein assay
# [8] = molecular target: T1, Adrenergic receptor alpha-1 (Rattus norvegicus, UniProt P15823+P23944+P43140)
# T1 sequence (P15823 whole entry): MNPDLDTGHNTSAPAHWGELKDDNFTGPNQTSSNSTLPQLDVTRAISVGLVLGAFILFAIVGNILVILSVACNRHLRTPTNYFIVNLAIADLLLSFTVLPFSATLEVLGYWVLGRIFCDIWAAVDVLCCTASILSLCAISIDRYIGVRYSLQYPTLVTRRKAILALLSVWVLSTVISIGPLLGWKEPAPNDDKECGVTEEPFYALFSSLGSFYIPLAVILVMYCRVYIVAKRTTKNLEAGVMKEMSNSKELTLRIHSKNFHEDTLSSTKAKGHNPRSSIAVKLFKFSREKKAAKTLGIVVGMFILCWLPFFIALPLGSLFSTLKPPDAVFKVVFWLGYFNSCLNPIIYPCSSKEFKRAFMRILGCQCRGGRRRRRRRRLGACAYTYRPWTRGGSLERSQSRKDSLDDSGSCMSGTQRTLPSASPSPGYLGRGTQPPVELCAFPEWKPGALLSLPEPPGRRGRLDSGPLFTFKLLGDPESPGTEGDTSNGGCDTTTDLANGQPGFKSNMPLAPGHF
# T1 sequence (P23944 whole entry): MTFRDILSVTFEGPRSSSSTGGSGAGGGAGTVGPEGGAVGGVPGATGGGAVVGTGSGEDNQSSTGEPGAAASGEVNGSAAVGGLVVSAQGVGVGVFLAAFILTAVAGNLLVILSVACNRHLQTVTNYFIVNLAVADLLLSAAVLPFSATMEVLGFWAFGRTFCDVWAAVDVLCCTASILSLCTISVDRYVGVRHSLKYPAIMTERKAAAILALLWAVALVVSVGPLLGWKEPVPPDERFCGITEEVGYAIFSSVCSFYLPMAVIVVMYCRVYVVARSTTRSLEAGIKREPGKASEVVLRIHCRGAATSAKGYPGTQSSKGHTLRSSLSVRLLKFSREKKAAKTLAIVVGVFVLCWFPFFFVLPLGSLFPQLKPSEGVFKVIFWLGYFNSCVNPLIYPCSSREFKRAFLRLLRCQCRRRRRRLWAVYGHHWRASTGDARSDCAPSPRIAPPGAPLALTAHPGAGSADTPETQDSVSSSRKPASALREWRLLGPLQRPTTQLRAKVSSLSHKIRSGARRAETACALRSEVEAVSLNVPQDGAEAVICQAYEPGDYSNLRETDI
# T1 sequence (P43140 whole entry): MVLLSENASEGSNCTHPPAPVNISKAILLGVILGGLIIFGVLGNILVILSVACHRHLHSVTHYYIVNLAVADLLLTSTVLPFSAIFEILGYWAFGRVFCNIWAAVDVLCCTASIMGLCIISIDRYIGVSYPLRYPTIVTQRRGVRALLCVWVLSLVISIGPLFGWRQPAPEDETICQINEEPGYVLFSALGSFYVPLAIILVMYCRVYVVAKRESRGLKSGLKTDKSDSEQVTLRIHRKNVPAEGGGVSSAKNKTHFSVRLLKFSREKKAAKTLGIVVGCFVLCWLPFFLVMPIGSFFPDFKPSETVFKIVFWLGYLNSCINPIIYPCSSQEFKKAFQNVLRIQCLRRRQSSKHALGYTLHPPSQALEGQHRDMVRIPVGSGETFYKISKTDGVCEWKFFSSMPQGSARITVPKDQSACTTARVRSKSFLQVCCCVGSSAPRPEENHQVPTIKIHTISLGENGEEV
# [9] = The compound was (after peroral administration) tested for inhibition of sidman avoidance in squirrel monkeys; format: functional; settings: po; summary of the method: as §3
# [10] = Minimal effective dose required for signs of EPS in cebus monkeys; format: functional; settings: read-out: MED
# [11] = The compound was tested for its ability to induced catalepsy in squirrel monkeys; format: functional; summary of the method: as §2
# [12] = species on record: Rattus norvegicus; experiment: The compound was tested for inhibition of sidman avoidance in rat; format: functional; summary of the method: as §3
# [13] = species on record: Rattus norvegicus; experiment: The compound was tested for its ability to induced catalepsy in rats; format: functional; summary of the method: as §1
# [14] = The compound was tested for inhibition of sidman avoidance in squirrel monkeys; format: functional; summary of the method: as §3
SMILES,ED50 [1] [mg/kg],ED50 [2] [mg/kg],minimal effective dose [3] [mg/kg],further results
CN1CN(c2ccccc2)C2(CCN(CCCN(c3ccc(F)cc3)c3ccc(F)cc3)CC2)C1=O,2.84,33,≤ 10,–
O=C1NCN(c2ccc(Cl)cc2)C12CCN(CCCN(c1ccc(F)cc1)c1ccc(F)cc1)CC2,2,–,30,–
O=C1NCN(c2ccccc2)C12CCN(CCCN(c1ccc(F)cc1)c1ccc(F)cc1)CC2,–,81,5,ED50 [4]: 30 mg/kg; minimal effective dose [5]: 2.5 mg/kg; ED50 [6]: 2.8 mg/kg; IC50 [7]: > 100 nM; IC50 [8]: > 1000 nM; ED50 [9]: 1.7 mg/kg
CN(C)CCCN1CN(c2ccccc2)C2(CCN(CCCN(c3ccc(F)cc3)c3ccc(F)cc3)CC2)C1=O,16,200,–,–
O=C1N(Cc2ccccc2)CN(c2ccccc2)C12CCN(CCCN(c1ccc(F)cc1)c1ccc(F)cc1)CC2,–,–,> 100,–
CN1CN(c2cccc(C(F)(F)F)c2)C2(CCN(CCCN(c3ccc(F)cc3)c3ccc(F)cc3)CC2)C1=O,> 16,–,30,–
C=CCN1CN(c2ccccc2)C2(CCN(CCCN(c3ccc(F)cc3)c3ccc(F)cc3)CC2)C1=O,1.06,22,≤ 10,–
O=C1NCN(c2ccc(F)cc2)C12CCN(CCCN(c1ccc(F)cc1)c1ccc(F)cc1)CC2,0.55,4.5,≤ 10,–
O=C1NCN(c2ccccc2F)C12CCN(CCCN(c1ccc(F)cc1)c1ccc(F)cc1)CC2,> 16,–,–,–
O=C1N(CC2CC2)CN(c2ccccc2)C12CCN(CCCN(c1ccc(F)cc1)c1ccc(F)cc1)CC2,8.39,200,30,–
O=C1N(CO)CN(c2ccccc2)C12CCN(CCCN(c1ccc(F)cc1)c1ccc(F)cc1)CC2,0.89,11,< 10,–
Cc1ccc(N2CNC(=O)C23CCN(CCCN(c2ccc(F)cc2)c2ccc(F)cc2)CC3)cc1,> 16,–,≤ 10,–
O=C1NCN(c2cccc(F)c2)C12CCN(CCCN(c1ccc(F)cc1)c1ccc(F)cc1)CC2,0.78,4.1,30,–
COc1ccc(N2CNC(=O)C23CCN(CCCN(c2ccc(F)cc2)c2ccc(F)cc2)CC3)cc1,> 16,–,30,–
CC(C)c1ccc(N2CNC(=O)C23CCN(CCCN(c2ccc(F)cc2)c2ccc(F)cc2)CC3)cc1,–,–,> 100,–
O=C1N(COCc2ccccc2)CN(c2ccccc2)C12CCN(CCCN(c1ccc(F)cc1)c1ccc(F)cc1)CC2,> 16,–,100,–
CC(=O)OCN1CN(c2ccccc2)C2(CCN(CCCN(c3ccc(F)cc3)c3ccc(F)cc3)CC2)C1=O,1.03,17,< 10,–
CN1CN(c2ccc(F)cc2)C2(CCN(CCCN(c3ccc(F)cc3)c3ccc(F)cc3)CC2)C1=O,0.96,54,≤ 10,–
CCN(CC)CCN1CN(c2ccccc2)C2(CCN(CCCN(c3ccc(F)cc3)c3ccc(F)cc3)CC2)C1=O,5.65,138,≤ 10,–
O=C1NCN(c2cccc(C(F)(F)F)c2)C12CCN(CCCN(c1ccc(F)cc1)c1ccc(F)cc1)CC2,–,–,> 100,–
CN1CCN(C2=Nc3cc(Cl)ccc3Nc3ccccc32)CC1 [CLOZAPINE],–,–,10,minimal effective dose [10]: > 30 mg/kg; ED50 [11]: > 50 mg/kg; ED50 [12]: 14.4 mg/kg; ED50 [13]: 133 mg/kg; ED50 [14]: 4.1 mg/kg
O=C(CCCN1CCC(O)(c2ccc(Cl)cc2)CC1)c1ccc(F)cc1 [HALOPERIDOL],0.14,0.1,0.3,minimal effective dose [10]: 0.3 mg/kg; ED50 [11]: 2 mg/kg; ED50 [12]: 0.3 mg/kg; ED50 [13]: 0.47 mg/kg; ED50 [14]: 0.26 mg/kg
O=C(CCCN1CCC2(CC1)C(=O)NCN2c1ccccc1)c1ccc(F)cc1 [SPIPERONE],1.28,10.8,< 10,–
